Assay outcomes as filed in PubChem BioAssay.
A selection: hits, their analogues and other compounds. The true share with any hit is near 2.5%.
TCR CD3 inh: inhibitors of human TCR-CD3 interaction. hit rate 0.37% among 360,000. TAMRA-labeled TCR probe fluorescence, biochemical. inhibition, % at 9.4 µM;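 further: recombinant mutant TCR 2C K166C tagged with TAMRA read by polarization; 0% = receptor in buffer alone and 100% = receptor with positive control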
HTRA1 inh: HTRA1 (human) protease inhibition; AID 504803; Q92743; recombinant HTRA1, FP-rhodamine activity-based probe, fluorescence polarization; inhibition, % at 5.96 µM; hit rate 0.5% among 340,000; in the data active means inhibition above about 36%;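 further: 0% = enzyme with DMSO and 100% = wells lacking enzyme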
PRMT1 inh: blocks human protein arginine methyltransferase 1 | Q99873 | recombinant PRMT1, activity-based probe fluorescence polarization | inhibition, % at 2.79 µM | hit rate 1.3% among 370,000 | AID 652257;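 active means inhibition above about 21% made by adding two undisclosed values, limit read from the data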
Target sequence (Q99873 whole entry, looked up): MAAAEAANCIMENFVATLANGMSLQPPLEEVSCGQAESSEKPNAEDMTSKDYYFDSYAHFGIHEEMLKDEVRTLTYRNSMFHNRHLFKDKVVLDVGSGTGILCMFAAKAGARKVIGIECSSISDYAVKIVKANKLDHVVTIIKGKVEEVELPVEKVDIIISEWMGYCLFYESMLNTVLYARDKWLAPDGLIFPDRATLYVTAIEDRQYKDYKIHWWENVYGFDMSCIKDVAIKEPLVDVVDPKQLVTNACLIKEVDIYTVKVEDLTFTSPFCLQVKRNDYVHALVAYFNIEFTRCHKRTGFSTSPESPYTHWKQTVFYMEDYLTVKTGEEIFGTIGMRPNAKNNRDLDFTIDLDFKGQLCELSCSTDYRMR
mABHD4 FP: inhibitors of mouse ABHD4 | inhibition, % at 8.92 µM | Q8VD66 | purified mABHD4, FP-Rh probe fluorescence polarization | hit rate 0.54% among 370,000;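 active means inhibition exceeding the mean over every tested compound plus 3 SD, cut at about 30% in these data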;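 further: 0% = plate median of compound wells and 100% = S159A mutant with DMSO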
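Assay system: Wild-type mouse ABHD4 protein | Medium: HEPES pH 7.0 buffer, 150 mM NaCl, 0.01% Pluronic F-127 | Incubation: Enzyme–compound pre-incubation 45 min, then probe 60 min, both 25 °C | Technique: Fluorescence polarization with parallel and perpendicular emission, 525/598 nm | Evaluation: % inhibition of FP-Rh probe binding versus controls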
SIAE primary: inhibitors of human sialic acid acetylesterase SIAE; AID 1053197; inhibition, % at 9.66 µM; SIAE FP-Rh probe binding, fluorescence polarization; Q9HAT2; hit rate 0.69% among 370,000;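 active means inhibition above a cutoff: mean of compounds within the control limits plus 3 SD of those, cut at about 17% in these data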;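 further: 0% = plate median of compound wells and 100% = probe without SIAE protein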
BSA TAMRA ctr: BSA probe counter-screen for TCR-CD3 inhibitors; shares compounds with TCR CD3 inh; TAMRA-labeled BSA probe fluorescence counterscreen; inhibition, % at 9.4 µM; hit rate 10% among 1,200; in the data active means inhibition above about 23%;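 further: 0% = buffer low control and 100% = reference high control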
TCR-CD3 inh conf: confirmation of human TCR-CD3 interaction inhibitors; shares compounds with TCR CD3 inh; TAMRA-labeled TCR probe fluorescence binding assay; inhibition, % at 9.4 µM; hit rate 48% among 1,200; AID 652036
* marks the source's active call; other numbers are inactive results; . = no result shown. Unless noted, no stated cut-off is given here; in the data, active means inhibition above about 19%; inactive means the rest.

SMILES | TCR CD3 inh | HTRA1 inh | PRMT1 inh | mABHD4 FP | SIAE primary | BSA TAMRA ctr | TCR-CD3 inh conf
CC(C)(C)c1ccc(-c2nnc(SCC(=O)Nc3ccc4cn[nH]c4c3)n2-c2ccc(Cl)cc2)cc1 | . | . | 1 | -3 | -3 | . | .
C/C(=N\NC(=O)c1ccc(CN2CCc3ccccc3C2)cc1)c1ccccc1O | 25* | 8 | 2 | 3 | -3 | -11 | 18
O=C(NNC(=S)NC(=O)c1cccnc1)c1ccc(F)cc1 | 23* | 5 | 9 | 4 | 2 | -2 | 28*
COc1cccc(O[C@H]2C=C[C@@H](c3ccccc3)O[C@@H]2CO)c1 | . | . | 2 | -3 | -1 | . | .
CC(OC(=O)c1ccc(NC(=O)CC#N)cc1)C(=O)Nc1nc(-c2ccccc2)cs1 (stereo unspecified) | 35* | -40 | 1 | -12 | -39 | 0 | 12
O=C(NNC(=O)c1cc(Cl)ccc1O)c1cccs1 | 25* | 21 | -6 | 15 | 0 | -15 | 19*
CC(=O)Nc1ccc(NC(=O)CSc2nc3nc(-c4cccs4)cc(C(F)(F)F)c3c(=O)[nH]2)cc1 | 3 | -12 | 4 | -3 | -3 | . | .
Cc1oc2c(CN3CCCCC3C)c(O)ccc2c(=O)c1-c1ccccc1 (stereo unspecified) | -2 | 0 | -8 | 2 | 0 | . | .
O=C(O)c1cccc(CN2C(=O)c3ccccc3C2=O)c1 | -13 | 1 | -1 | -8 | -1 | . | .
CCC1CCCCN1C(=S)NC(=O)c1cccs1 (stereo unspecified) | 6 | 2 | 1 | 2 | -3 | . | .
COc1ccc(CN2C(=O)[C@@](O)(c3cccn3C)c3cc(Br)ccc32)cc1 | . | . | 0 | -10 | -2 | . | .
Cc1ccc(-c2nn(-c3ccccc3)cc2C(=O)Nc2ccc(C)c(S(=O)(=O)N3CCOCC3)c2)cc1 | 69* | -32 | -2 | -12 | -7 | 30* | 60*
COC(=O)Cn1c(=NC(=O)c2cc(-c3cccs3)nc3ccccc23)sc2cc(S(N)(=O)=O)ccc21 | 57* | -124 | 1 | -105 | -64 | 10 | 31*
Cc1[nH]c(=O)c(C#N)c2c1CCCC2 | 3 | 7 | -1 | 8 | -3 | . | .
C[C@@H]1CN([C@@H](C)CO)C(=O)CCCn2cc(nn2)CO[C@H]1CN(C)C(=O)Nc1ccc2c(c1)OCCO2 | 0 | . | 0 | 6 | -3 | . | .
CNC(=S)NNC(=O)c1cccn(Cc2ccc(Cl)cc2Cl)c1=O | 27* | . | -3 | 6 | 2 | -4 | 26*
COC(=O)[C@]12C[C@H](CC(=O)NCCC(C)C)C(=O)N(CCc3ccc(OC)c(OC)c3)C1=C[C@H](C1CCCC1)O[C@@H]2C | . | . | -2 | 0 | 2 | . | .
Cc1nc2ccccc2c(=O)n1/N=C/c1c(O)ccc2ccccc12 | 24* | 5 | 1 | 5 | 4 | -9 | 8
NC(=O)[C@H]1CC2(CC(c3cccc(NC(=O)CC(c4ccccc4)c4ccccc4)c3)=NO2)CN1C(=O)CC(c1ccccc1)c1ccccc1 (stereo partly specified) | 22* | -110 | 1 | -81 | -70 | 8 | 17
O=S(=O)(CC1NCc2cc(F)ccc21)NC1CCCC1 (stereo unspecified) | . | . | 11 | -3 | 3 | . | .
Cc1ccc(C(=O)/C=C/NNC(=O)c2ccccc2O)cc1 | 19* | 8 | -2 | 10 | 4 | -11 | 12
CCCCNC(=S)Nc1cccc(C(C)=O)c1 | -10 | 0 | -2 | 1 | 4 | . | .
COc1ccc2c(c1)CCCN2C(=O)C1CCCN(S(=O)(=O)c2cccc3cccnc23)C1 (stereo unspecified) | . | . | 3 | 4 | 2 | . | .
CN1C2CCCC1CC(NC(=O)c1nn(C)c3ccccc13)C2 (stereo unspecified) | . | . | 2 | 14 | 6 | . | .
O=C(O)c1cc(N/N=C/C(Cl)=C/c2ccccc2)ccc1Cl | 9 | -4 | 3 | 8 | 2 | . | .
SMILES | TCR CD3 inh | HTRA1 inh | PRMT1 inh | mABHD4 FP | SIAE primary | BSA TAMRA ctr | TCR-CD3 inh conf
Cc1c(C2(O)CCCCC2)[nH]c2ncccc12 | 8 | 3 | 0 | 3 | -13 | . | .
O=C(N/N=C/C1CC=CCC1)c1ccc(Cl)cc1O (stereo unspecified) | 20* | 25 | 1 | 13 | 3 | -9 | 12
CN(C)S(=O)(=O)c1cccc(NC(=O)COC(=O)c2cn(-c3ccccc3)nc2-c2ccccc2)c1 | 31* | -79 | 1 | -61 | -99 | 10 | 9
CCN(CC)c1ccc(N)cc1S(=O)(=O)Nc1ccc(OC)cc1 | -1 | 7 | 7 | 3 | 4 | . | .
COc1cc(Br)cc2cc(C(=O)N3CCN(C(=O)c4ccco4)CC3)c(=O)oc12 | 20* | 6 | -2 | 1 | 7 | 3 | 19*
Cc1nn(-c2ccccc2)c2sc(C(=O)NCc3ccc4c(c3)OCO4)cc12 | . | . | 1 | -59 | -56 | . | .
Cc1cc(/C=C2\SC(=O)NC2=O)c(C)n1-c1ccc(N(C)C)cc1 | 27* | -1 | 6 | 7 | 10 | 2 | 4
CCOc1ccc(NC(=O)c2sc3nc(N4CCOCC4)c4c(c3c2N)CCCC4)cc1 | 14 | -17 | 17 | -3 | 9 | . | .
C=CCN(c1ccccc1OC)S(=O)(=O)c1cccc(C(=O)OCC(=O)c2c[nH]c3ccccc23)c1 | 44* | -87 | -1 | -88 | -111 | 1 | 2
COc1cc(OC)c(N(C)S(=O)(=O)c2cccc(C(=O)OCC(=O)c3c[nH]c4ccccc34)c2)cc1Cl | 38* | -89 | 0 | -88 | -108 | 4 | 18
COC(=O)c1cc2c(c3c4cc(F)ccc4n(S(=O)(=O)c4cccc(C)c4)c13)C(=O)N(C)C2 | 2 | . | 1 | -3 | -6 | . | .
Cc1cnc(C=NNC(N)=S)c2cccc(N)c12 | 29* | 28 | 9 | 23 | 10 | -4 | 16
N#Cc1ccc(NC(=O)CSc2nc3[nH]c(=O)cc(O)c3s2)cc1 | -6 | -19 | 9 | 18 | -14 | . | .
NS(=O)(=O)c1ccc(NC(=O)c2cccc(N3C(=O)c4ccccc4C3=O)c2)cc1 | 25* | -6 | -1 | -13 | -23 | -1 | 30*
Cc1nnc(SCC2=C(C(=O)O)N3C(=O)C(NC(=O)Cn4cnnn4)C3SC2)s1 (stereo unspecified) | 6 | 5 | 12 | -3 | 14 | . | .
O=C(NNC(=O)c1ccccc1O)c1ccc(Cl)c(S(=O)(=O)N2CCCCC2)c1 | 27* | 35 | 1 | 13 | 8 | -10 | 20*
CCC[C@H]1[C@@H](OC(=O)NCc2cccnc2)CC[C@@]23CCCN2C(=O)CCC[C@@H]13 | . | . | 2 | 0 | 7 | . | .
COc1ccc(C(=O)NNC(=S)NC(=O)c2ccc(F)cc2)cc1Br | 20* | . | -10 | 4 | 0 | -5 | 5
COc1ccc(NC(=O)CCCNC(=O)Cn2cnc3sc(C)c(C)c3c2=O)c(OC)c1 | 72* | 7 | 0 | 0 | -3 | -4 | 1
